In ChEMBL document CHEMBL1921699, “Cucurbitane glucosides from the root of Machilus yaoshansis” (J Nat Prod, 2011):
Calls of active or inactive are those of the source. The rule behind the calls is not given here.

Assays:
[1] = tested on: A549; assay: Cytotoxicity against human A549 cells after 96 hrs by MTT assay; assay type: functional, cell-based; settings: A549, 96 h
Outline: (§1)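 Tested on a human tumour panel of A2780 (ovary), HCT-8 (colon), Bel-7402 (hepatoma), BGC-823 (stomach) and A549 (lung) lines. Camptothecin was the positive control.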

[2] = tested on: A2780; assay: Cytotoxicity against human A2780 cells after 96 hrs by MTT assay; assay type: functional, cell-based; settings: A2780, 96 h; outline: as §1
[3] = tested on: HCT-8; assay: Cytotoxicity against human HCT8 cells after 96 hrs by MTT assay; assay type: functional, cell-based; settings: HCT-8, 96 h; outline: as §1
[4] = Cytotoxicity against human […] cells after 96 hrs by MTT assay; assay type: functional, cell-based; outline: as §1
[5] = tested on: Peritoneal macrophage cell; assay: (§2) Antiinflammatory activity in C57BL6J mouse peritoneal macrophages assessed as inhibition of LPS-stimulated TNFalpha secretion at 10 uM after 24 hrs by MTT assay; assay type: functional, cell-based
[6] = tested on: Bel-7402; assay: Cytotoxicity against human Bel7402 cells after 96 hrs by MTT assay; assay type: functional, cell-based; settings: Bel-7402, 96 h; outline: as §1
[7] = biological target: T1, Tyrosine-protein phosphatase non-receptor type 1 (Homo sapiens, UniProt P18031); assay: Inhibition of GST-tagged human recombinant PTP1B assessed as dephosphorylation of para-nitrophenyl phosphate after 10 mins by spectrophotometric analysis
T1 sequence (P18031 whole entry): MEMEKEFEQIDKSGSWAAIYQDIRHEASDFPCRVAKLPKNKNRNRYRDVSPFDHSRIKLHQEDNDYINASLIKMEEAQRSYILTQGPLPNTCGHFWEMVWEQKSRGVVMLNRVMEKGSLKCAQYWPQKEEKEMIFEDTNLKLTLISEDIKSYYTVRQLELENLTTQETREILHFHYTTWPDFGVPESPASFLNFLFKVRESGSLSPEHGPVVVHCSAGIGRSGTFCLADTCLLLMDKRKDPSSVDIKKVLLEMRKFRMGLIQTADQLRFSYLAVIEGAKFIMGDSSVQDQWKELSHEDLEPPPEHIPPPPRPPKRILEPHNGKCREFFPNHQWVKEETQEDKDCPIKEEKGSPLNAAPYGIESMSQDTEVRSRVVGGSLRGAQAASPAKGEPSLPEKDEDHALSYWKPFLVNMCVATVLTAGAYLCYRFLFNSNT

[8] = as §2; assay type: functional, cell-based; settings: Peritoneal macrophage cell

Row | Compound | IC50 [1] | IC50 [2] | IC50 [3] | IC50 [4] | Activity [5] | IC50 [6] | IC50 [7] | IC50 [8]
1 | CC(=O)OC(C)(C)/C=C/C(=O)[C@](C)(O)[C@H]1[C@H](O)C[C@@]2(C)[C@@H]3CC=C4[C@@H](C=C(O[C@@H]5O[C@H](CO)[C@@H](O)[C@H](O)[C@H]5O)C(=O)C4(C)C)[C@]3(C)C(=O)C[C@]12C | 3.2 µM | > 10 µM | > 10 µM | 4.98 µM | inactive | > 10 µM |  | 
2 | CC(=O)[C@H]1[C@H](O)C[C@@]2(C)[C@@H]3CC=C4[C@@H](C=C(O[C@@H]5O[C@H](CO)[C@@H](O)[C@H](O)[C@H]5O)C(=O)C4(C)C)[C@]3(C)C(=O)C[C@]12C [KHEKADAENGOSIDE K] | > 10 µM | > 10 µM | > 10 µM | > 10 µM | inactive | > 10 µM |  | 
3 | CC(C)(O)/C=C/C(=O)[C@](C)(O)[C@H]1[C@H](O)C[C@@]2(C)[C@@H]3CC=C4[C@@H](C=C(O[C@@H]5O[C@H](CO)[C@@H](O)[C@H](O)[C@H]5O)C(=O)C4(C)C)[C@]3(C)C(=O)C[C@]12C | > 10 µM | > 10 µM | > 10 µM | > 10 µM | inactive | > 10 µM |  | 
4 | CC1(C)C(=O)C(O)=C[C@@H]2C1=CC[C@@H]1[C@@]2(C)C(=O)C[C@]2(C)[C@@H]([C@@](C)(O)C(=O)C[C@@H](O)C(C)(C)O)[C@H](O)C[C@@]12C | > 10 µM | > 10 µM | > 10 µM | > 10 µM | inactive | > 10 µM |  | 
5 | CC1(C)C(=O)C(O[C@@H]2O[C@H](CO)[C@@H](O)[C@H](O)[C@H]2O)=C[C@@H]2C1=CC[C@@H]1[C@@]2(C)C(=O)C[C@]2(C)[C@@H]([C@@](C)(O)C(=O)C[C@H]3NC(=O)OC3(C)C)[C@H](O)C[C@@]12C | > 10 µM | > 10 µM | > 10 µM | > 10 µM | inactive | > 10 µM | 4.26 µM | 
6 | CC1(C)C(=O)C(O)=C[C@@H]2C1=CC[C@@H]1[C@@]2(C)C(=O)C[C@]2(C)[C@@H]([C@@](C)(O)C(=O)C[C@H](O)C(C)(C)O)[C@H](O)C[C@@]12C | > 10 µM | > 10 µM | > 10 µM | > 10 µM |  | > 10 µM |  | > 10 µM
7 | CC1(C)C(=O)C(O[C@@H]2O[C@H](CO)[C@@H](O)[C@H](O)[C@H]2O)=C[C@@H]2C1=CC[C@@H]1[C@@]2(C)C(=O)C[C@]2(C)[C@@H]3[C@@H](C[C@@]12C)O[C@H](C(C)(C)O)CC(=O)[C@]3(C)O | > 10 µM | > 10 µM | > 10 µM | > 10 µM | inactive | > 10 µM | 2.81 µM | 
8 | C[C@H]1[C@H]2[C@@H](C[C@@]3(C)[C@@H]4CC=C5[C@@H](C=C(O[C@@H]6O[C@H](CO)[C@@H](O)[C@H](O)[C@H]6O)C(=O)C5(C)C)[C@]4(C)C(=O)C[C@]23C)O[C@@]2(O)CC(C)(C)O[C@@]12O | > 10 µM | > 10 µM | > 10 µM | > 10 µM | inactive | > 10 µM |  | 
9 | CC[C@@]1(O)C(=O)OCc2c1cc1n(c2=O)Cc2cc3ccccc3nc2-1 [CAMPTOTHECIN] | 0.26 µM | 0.26 µM | 0.26 µM | 0.26 µM |  | 0.26 µM |  | 
10 | CC1(C)C[C@]2(O)O[C@@H]3C[C@@]4(C)[C@@H]5CC=C6[C@@H](C=C(O[C@@H]7O[C@H](CO)[C@@H](O)[C@H](O)[C@H]7O)C(=O)C6(C)C)[C@]5(C)C(=O)C[C@]4(C)[C@H]3[C@@](C)(O)[C@]2(O)O1 | > 10 µM | > 10 µM | > 10 µM | > 10 µM | inactive | > 10 µM | 8.63 µM | 
11 | CC(=O)C1=CC[C@@]2(C)[C@@H]3CC=C4[C@@H](C=C(O[C@@H]5O[C@H](CO)[C@@H](O)[C@H](O)[C@H]5O)C(=O)C4(C)C)[C@]3(C)C(=O)C[C@]12C | > 10 µM | > 10 µM | > 10 µM | > 10 µM | inactive | > 10 µM |  | 
12 | CC1(C)C(=O)C(O[C@@H]2O[C@H](CO)[C@@H](O)[C@H](O)[C@H]2O)=C[C@@H]2C1=CC[C@@H]1[C@@]2(C)C(=O)C[C@]2(C)[C@@H]([C@@](C)(O)C(=O)C[C@@H](O)C(C)(C)O)[C@H](O)C[C@@]12C | > 10 µM | > 10 µM | > 10 µM | > 10 µM | inactive | > 10 µM |  | 
13 | CC1(C)C(=O)C(O[C@@H]2O[C@H](CO)[C@@H](O)[C@H](O)[C@H]2O)=C[C@@H]2C1=CC[C@@H]1[C@@]2(C)C(=O)C[C@]2(C)[C@@H]([C@@](C)(O)C(=O)C[C@H](O)C(C)(C)O)[C@H](O)C[C@@]12C | > 10 µM | > 10 µM | > 10 µM | > 10 µM | inactive | > 10 µM |  | 
14 | CC1(C)C(=O)C(O[C@@H]2O[C@H](CO)[C@@H](O)[C@H](O)[C@H]2O)=C[C@@H]2C1=CC[C@@H]1[C@@]2(C)C(=O)C[C@]2(C)[C@@H]([C@@]3(C)OC=CC3=O)[C@H](O)C[C@@]12C | > 10 µM | > 10 µM | > 10 µM | > 10 µM | inactive | > 10 µM |  | 
15 | CO[C@@H](CC(=O)[C@](C)(O)[C@H]1[C@H](O)C[C@@]2(C)[C@@H]3CC=C4[C@@H](C=C(O)C(=O)C4(C)C)[C@]3(C)C(=O)C[C@]12C)C(C)(C)O | > 10 µM | > 10 µM | > 10 µM | > 10 µM |  | > 10 µM |  | > 10 µM
16 | CO[C@@H](CC(=O)[C@](C)(O)[C@H]1[C@H](O)C[C@@]2(C)[C@@H]3CC=C4[C@@H](C=C(O[C@@H]5O[C@H](CO)[C@@H](O)[C@H](O)[C@H]5O)C(=O)C4(C)C)[C@]3(C)C(=O)C[C@]12C)C(C)(C)O | > 10 µM | > 10 µM | > 10 µM | > 10 µM | inactive | > 10 µM |  | 
